High-throughput results from PubChem.
KDM4C inh: blocks human GASC-1 (KDM4C) demethylase activity. Q9H3R0. GST-KDM4C 2-372, H3K9me3 peptide, LANCE TR-FRET. inhibition, % at 12.5 µM. 0.15% of 96,000 active;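 active means mean replicate inhibition above about 25%, with at least 55% of replicates also reaching it, limit read from the data, passing the limit was not always enough; inconclusive means only one of those two conditions met; inactive means neither condition met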
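Assay system: GST-GASC-1 enzyme fragment 2-372 | Amount: 10 nM enzyme | Medium: HEPES buffer, pH 7.5, plus ascorbate | Reagent: H3K9me3 peptide substrate, Fe(II), 2-oxoglutarate | Doses: Single-point compound screen | Incubation: 30 min demethylation and 1 h detection at room temperature | Measured by: LANCE TR-FRET, excitation 340 nm, emissions 618 and 671 nm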
T cruzi growth-1: blocks T. cruzi growth in NIH3T3 culture | AID 624255 | T. cruzi beta-gal in NIH3T3, GalScreen luminescence, 90 h | 5.9% of 77,000 active | inhibition, % at 8.34 µM;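 active means mean inhibition above about 93%, with at least 55% of replicates each passing it, limit read from the data, passing the limit was not always enough; inconclusive means only one of those two conditions holds; inactive means neither condition holds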
IDH1 R132H inh: blocks human IDH1 R132H reductase activity; O75874; diaphorase/resazurin fluorescence, 60 min; inhibition, % at 10 µM; 0.18% of 70,000 active; in the data active means inhibition above about 34%; inconclusive means no clear call, values can overlap the other calls; inactive means below about 11%
Target sequence (O75874 whole entry R132H): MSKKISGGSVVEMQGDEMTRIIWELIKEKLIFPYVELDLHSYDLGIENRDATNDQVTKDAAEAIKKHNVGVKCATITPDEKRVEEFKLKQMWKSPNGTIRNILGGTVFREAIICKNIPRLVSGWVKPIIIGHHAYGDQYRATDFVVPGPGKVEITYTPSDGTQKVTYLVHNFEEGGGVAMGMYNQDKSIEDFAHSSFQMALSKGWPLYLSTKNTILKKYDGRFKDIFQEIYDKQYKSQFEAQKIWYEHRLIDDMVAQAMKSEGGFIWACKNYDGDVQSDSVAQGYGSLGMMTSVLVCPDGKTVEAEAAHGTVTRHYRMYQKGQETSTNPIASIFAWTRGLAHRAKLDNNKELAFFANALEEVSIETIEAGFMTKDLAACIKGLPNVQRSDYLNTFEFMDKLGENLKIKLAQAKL
T cruzi growth-2: inhibitors of T. cruzi proliferation | shares compounds with T cruzi growth-1 | T. cruzi beta-gal in NIH3T3, GalScreen luminescence, 90 h | inhibition, % at 8.35 µM | 72% of 5,600 active;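 active means mean replicate inhibition above about 95% and at least 55% of replicates individually reaching it, limit read from the data; inconclusive means only one of the two criteria is met; inactive means neither criterion is met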
T cruzi growth-3: blocks T. cruzi growth in NIH3T3 host cells; shares compounds with T cruzi growth-1; T. cruzi beta-gal in NIH3T3, GalScreen luminescence, 90 h; inhibition, % at 2.09 µM; 21% of 5,600 active;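 active means mean inhibition above about 95%, with at least 55% of replicates also reaching it, limit read from the data; inconclusive means meets just one of the two conditions; inactive means meets neither condition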
3T3 cytotox: kills mouse NIH/3T3 fibroblasts | shares compounds with T cruzi growth-1 | NIH/3T3 viability, CellTiter-Glo ATP luminescence, 90 h | cytotoxicity (signal decrease), % at 8.35 µM | 14% of 5,600 active | AID 651742;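 active means mean signal decrease across replicates above about 35% based on untreated-well scatter, with enough replicates individually passing, limit read from the data; inconclusive means no rule stated though some were filed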
NIH3T3 tox 2: NIH/3T3 (mouse) viability loss | shares compounds with T cruzi growth-1 | NIH/3T3 viability, CellTiter-Glo ATP luminescence, 90 h | inhibition, % at 24.9 µM | 56% of 5,600 active | AID 651744;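 active means mean loss of cell viability signal at or above a set limit, and enough replicates individually reaching it; inconclusive means meets only the mean limit or only the replicate share; inactive means meets neither condition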
Numbers stand for hits; – = inactive; ? = inconclusive; · = no result shown. Many of the other results were omitted from the sample, so hits are more common in it than they were.

SMILES | KDM4C inh | T cruzi growth-1 | IDH1 R132H inh | T cruzi growth-2 | T cruzi growth-3 | 3T3 cytotox | NIH3T3 tox 2
COc1ccc(S(=O)(=O)Nc2cccc(N(C)S(C)(=O)=O)c2)cc1OC | · | · | – | · | · | · | ·
CN(C)CC(=O)N[C@H]1CC[C@H](CCn2cc(CN(C)C)nn2)O[C@@H]1CO | – | – | – | · | · | · | ·
C[C@H](CO)N1C[C@H](C)[C@@H](CN(C)S(=O)(=O)c2ccccc2F)Oc2cc(C#Cc3cccc(F)c3)ccc2S1(=O)=O | – | 107 | – | 99 | 116 | – | 43
C[C@H](CO)N1C[C@H](C)[C@@H](CN(C)C(=O)C2CCCCC2)Oc2cc(C#CC3CC3)ccc2S1(=O)=O | – | ? | · | 104.7 | – | – | 42.6
COCC#Cc1ccc2c(c1)O[C@@H](CN(C)Cc1ccncc1)[C@@H](C)CN([C@H](C)CO)S2(=O)=O | – | ? | – | 105 | – | – | –
C[C@@H]1CN([C@H](C)CO)S(=O)(=O)c2ccc(-c3ccncc3)cc2O[C@@H]1CN(C)Cc1ccncc1 | – | – | · | · | · | · | ·
COc1cc(NC(=O)COc2ccccc2C)ccc1NC(=O)c1ccccc1Cl | · | · | – | · | · | · | ·
COc1ccc2c3c(n(C)c2c1)[C@H](CO)N(C(=O)Nc1ccc(F)cc1)CC31CCN(S(=O)(=O)c2cn(C)cn2)CC1 | – | · | · | · | · | · | ·
O=C(CCCCCCC(=O)Nc1ccccc1O)N/N=C/c1ccc2c(c1)CCO2 | · | · | – | · | · | · | ·
COc1ccccc1-c1ccc([C@@H]2[C@@H](C#N)N(C(=O)C3CC3)[C@H]2CO)cc1 | – | 104 | · | – | – | – | –
C[C@H]1CN([C@@H](C)CO)S(=O)(=O)c2ccc(-c3ccccc3)cc2O[C@H]1CN(C)S(=O)(=O)c1ccccc1F | – | 119 | – | 103 | 103 | – | 46
Cc1noc(C)c1S(=O)(=O)Nc1ccc2c(c1)C(=O)N([C@H](C)CO)C[C@H](C)[C@H](CN(C)C(=O)Nc1ccc(C(F)(F)F)cc1)OCCCC[C@H](C)O2 | – | – | – | · | · | · | ·
CC(=O)c1cn(CC(=O)Nc2cccc(C(F)(F)F)c2)c2ccccc12 | · | · | – | · | · | · | ·
COc1ccc(OC)c(NC(=O)CSc2nc(C)cc(=O)[nH]2)c1 | · | · | – | · | · | · | ·
O=C(c1ccc(F)cc1)N1CCCCN2[C@H](CO)[C@@H](c3ccc(-c4ccccc4)cc3)[C@@H]2C1 | – | – | · | · | · | · | ·
COc1ccc(NC(=O)Nc2ccc3c(c2)C(=O)N([C@@H](C)CO)C[C@H](C)[C@@H](CN(C)C(=O)C2CCCCC2)OCCCC[C@H](C)O3)cc1 | – | – | – | · | · | · | ·
O=C(Cc1ccncc1)NCC[C@@H]1CC[C@H](NC(=O)C2CCCC2)[C@@H](CO)O1 | – | · | – | · | · | · | ·
COc1cc(O)c(C(=O)c2c(C)cc(O)cc2OC)c(O)c1 | · | · | – | · | · | · | ·
COc1ccc(NC(=O)N(C)C[C@@H]2Oc3cc(-c4ccc(C)cc4)ccc3S(=O)(=O)N([C@H](C)CO)C[C@H]2C)cc1 | – | 108 | – | 105 | – | – | 26
CCCNC(=O)[C@H]1[C@H](CO)[C@H]2Cn3c(ccc(C4=CCCCC4)c3=O)[C@H]2N1Cc1ccccc1F | – | 103 | · | 106 | – | – | ?
C[C@@H]1CN([C@@H](C)CO)C(=O)c2cc(NC(=O)Nc3ccc(F)cc3)ccc2O[C@@H](C)CCCCO[C@@H]1CN(C)S(=O)(=O)c1cccs1 | – | – | – | · | · | · | ·
C[C@@H]1CN([C@@H](C)CO)S(=O)(=O)c2ccc(C3=CCCC3)cc2O[C@H]1CN(C)Cc1ccccc1 | – | – | – | · | · | · | ·
Cc1ccc(S(=O)(=O)Nc2ccc3c(c2)C(=O)N([C@@H](C)CO)C[C@@H](C)[C@H](CN(C)Cc2ccc4c(c2)OCO4)O3)cc1 | – | – | – | · | · | · | ·
C[C@H]1CN([C@@H](C)CO)C(=O)c2cc(/C=C/c3ccccc3)cnc2O[C@H]1CN(C)S(=O)(=O)c1ccccc1F | – | – | – | · | · | · | ·
OC[C@@H]1[C@H](c2ccc(C#Cc3ccccc3F)cc2)[C@H]2CN(CC3CCOCC3)CCCCN12 | – | 106 | · | 101 | 110 | 40 | 104
SMILES | KDM4C inh | T cruzi growth-1 | IDH1 R132H inh | T cruzi growth-2 | T cruzi growth-3 | 3T3 cytotox | NIH3T3 tox 2
CC(C)NC(=O)Nc1ccc2c(c1)C(=O)N([C@@H](C)CO)C[C@@H](C)[C@H](CN(C)C(=O)NC1CCCCC1)OCCCC[C@@H](C)O2 | – | 97 | – | – | – | – | –
O=C(c1ccccc1)C(c1ccccc1)n1nnc2ccccc21 (stereo not given) | · | · | – | · | · | · | ·
C[C@@H]1CN([C@H](C)CO)C(=O)c2cc(NC(=O)Cc3ccccc3)ccc2O[C@@H](C)CCCCO[C@H]1CN(C)C(=O)Nc1ccc2c(c1)OCO2 | – | – | – | · | · | · | ·
CCOC(=O)c1ccccc1NC(=O)COc1ccccc1Br | · | · | – | · | · | · | ·
COc1ccccc1CNC(=O)C[C@@H]1CC[C@H]2[C@@H](COC[C@H](O)CN2Cc2ccc3c(c2)OCO3)O1 | – | 101 | · | – | – | – | –
C[C@@H]1CN([C@H](C)CO)S(=O)(=O)c2ccc(C3=CCCCC3)cc2O[C@@H]1CN(C)C(=O)Cc1ccncc1 | – | – | – | · | · | · | ·
C[C@@H]1CCCCO[C@@H](CN(C)Cc2ccc(C(F)(F)F)cc2)[C@@H](C)CN([C@H](C)CO)C(=O)c2cc(NC(=O)Nc3ccc4c(c3)OCO4)ccc2O1 | – | 100 | – | 101 | – | – | –
O=C(c1cccc(F)c1)N1CCCCN2[C@@H](CO)[C@H](c3ccc(C#CC4(O)CCCC4)cc3)[C@@H]2C1 | – | ? | · | – | – | – | ?
Cc1ccc(S(=O)(=O)Nc2ccc3c(c2)C(=O)N(C)[C@@H]2CC[C@H](CC(=O)O)O[C@H]2CO3)cc1 | – | – | · | · | · | · | ·
N#C[C@@H]1[C@@H](c2ccc(-c3cccc(F)c3)cc2)[C@H](CO)N1c1nc(-c2ccccc2)cs1 | – | · | · | · | · | · | ·
CN1C(=O)c2cc(NC(=O)c3cccc(F)c3)ccc2OC[C@H]2O[C@@H](CC(=O)N3CCc4ccccc4C3)CC[C@H]21 | – | 103.7 | · | 96.7 | – | – | 37.6
C[C@H](CO)N1C[C@H](C)[C@H](CN(C)S(=O)(=O)c2cccs2)OCCCC[C@H](C)Oc2ccc(NC(=O)NC3CCCCC3)cc2C1=O | – | 101.1 | – | – | – | – | –
COc1cccc2oc3c(c(=O)c12)C(C(=O)O)=CC(CO)=CO3 | · | · | – | · | · | · | ·
CC(=O)N1CCCCN2[C@@H](CO)[C@@H](c3ccc(C#Cc4ccccc4F)cc3)[C@@H]2C1 | – | – | · | · | · | · | ·
Cc1ccc(S(=O)(=O)Nc2ccc3c(c2)C(=O)N([C@@H](C)CO)C[C@H](C)[C@H](CN(C)S(=O)(=O)c2ccccc2)OCCCC[C@@H](C)O3)cc1 | – | 105 | · | 106 | – | – | 53
COc1ccc(S(=O)(=O)N(C)CC(=O)NC2CC2)cc1C | · | · | – | · | · | · | ·
C[C@H](CO)N1C[C@H](C)[C@H](CN(C)C(=O)Nc2ccccc2F)Oc2cc(-c3cccc(C#N)c3)ccc2S1(=O)=O | – | – | · | · | · | · | ·
C[C@@H]1CCCCO[C@H](CN(C)C(=O)Nc2ccc3c(c2)OCO3)[C@H](C)CN([C@@H](C)CO)C(=O)c2cc(NC(=O)Cc3ccccc3)ccc2O1 | – | ? | – | ? | – | – | –
